Laboratory results from ChEMBL document CHEMBL2146414, “Lignan derivatives from Krameria lappacea roots inhibit acute inflammation in vivo and pro-inflammatory mediators in vitro” (J Nat Prod, 2011).
Activity calls are given as the source filed them.

Assays:
Format in all cases: functional, organism-based
Mus musculus [1] = assay: Antiinflammatory effect in CD1 mouse ear dermatitis model assessed as reduction in vascular changes at 0.4 umol administered topically per cm'2 of ear measured after 6 hrs post dermatitis induction relative to control
Summary of the method: (§1)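 Male CD-1 mice (28–32 g) anesthetized with ketamine 145 mg/kg ip; right ear (about 1 cm2) given 80 μg croton oil in 15 μL acetone with test substance co-applied in acetone; controls irritant only; left ear untreated. Ears fixed in 10% formalin, paraffin-embedded, 10 μm sections stained hematoxylin-eosin or Giemsa, examined by light microscopy at set times after induction.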

Mus musculus [2] = assay: Antiinflammatory effect in CD1 mouse ear dermatitis model assessed as reduction in cellular changes at 0.4 umol administered topically per cm'2 of ear measured after 6 hrs post dermatitis induction relative to control; summary of the method: as §1
Mus musculus [3] = assay: Antiinflammatory effect in CD1 mouse ear dermatitis model assessed as preservance of mast cell degranulation at 0.4 umol administered topically per cm'2 of ear measured after 6 hrs post dermatitis induction relative to control; summary of the method: as §1
Mus musculus [4] = assay: Antiinflammatory effect in CD1 mouse ear dermatitis model assessed as reduction in mast cell degranulation at 0.4 umol administered topically per cm'2 of ear measured after 6 hrs post dermatitis induction relative to control; summary of the method: as §1
Mus musculus [5] = assay: Antiinflammatory effect in CD1 mouse ear dermatitis model assessed as reduction in leukocyte infiltration-based myeloperoxidase at 0.4 umol administered topically per cm'2 of ear measured after 6 hrs post dermatitis induction relative to control
Summary of the method: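 CD-1 mice, croton oil 80 μg in acetone on right ear with topical test substance; ear punch (6 mm) homogenized in 0.1 M sodium acetate pH 4.2 with 0.1% HTAB, centrifuged 15000g 5 min; supernatant myeloperoxidase measured with TMB (2.83 mM) and 0.7 mM H2O2, 5 min at 25 °C, stopped with acetic acid, A620; duplicates; units = nM TMB oxidized/min.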

Measured: inhibition

COc1ccc(-c2cc3cc(CCCO)ccc3o2)c(O)c1
active: Mus musculus [1] | Mus musculus [2] | Mus musculus [3] | Mus musculus [4] | Mus musculus [5]

C/C=C/c1ccc2c(c1)[C@@H](C)[C@H](c1ccc(O)cc1)O2
active: Mus musculus [1] | Mus musculus [2] | Mus musculus [3] | Mus musculus [4] | Mus musculus [5]
